These results are taken from ChEMBL document CHEMBL1135769, “Design, synthesis, and biological evaluation of aryloxyethyl thiocyanate derivatives against Trypanosoma cruzi” (J Med Chem, 2002).

The subject of assay [1] is Trypanosoma cruzi. Briefly: Antiproliferative activity against epimastigote form of Trypanosoma cruzi. Format: functional, organism-based. Put shortly: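 Y-strain epimastigotes grown at 28 °C in brain-heart infusion (37 g/L) with hemin chlorohydrate (20 mg/L) and 10% newborn calf serum. Inoculum was (2-3) × 10^6 cells/mL. Compounds were tested at 1, 10, 50 and 100 µg/mL, each in quadruplicate, with at most 1% ethanol. Growth was read as A600. Percent inhibition came from the absorbance change from start to end versus controls, and IC50 was estimated by linear and polynomial regression.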

In assay [2] the test system is Trypanosoma cruzi. The assay is described as follows: Inhibition of growth of uM. It is filed as functional. An outline of the steps:
(§1)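 Epimastigotes (Y strain) were cultured at 28 °C in brain-heart infusion medium with hemin and 10% newborn calf serum, starting at (2-3) × 10^6 cells/mL, with at most 1% ethanol vehicle. Culture density was followed by absorbance at 600 nm. Percent growth inhibition = 100 − (ΔA drug-treated × 100 / ΔA control), where ΔA is the change from start to end of the experiment.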

The test system of assay [3] is Trypanosoma cruzi. The assay is described as follows: Antiparasitic activity against amastigote form of Trypanosoma cruzi.
For assay [4], the system named is Trypanosoma cruzi. The assay is described as follows: Percent Inhibition of multiplication of Trypanosoma cruzi. Format: functional. An outline of the steps: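 Intracellular assay in L6E9 myoblasts irradiated with 2000 rad, seeded at 1.2 × 10^7 cells/flask in DMEM with 20% FCS and held 24 h at 35 °C. Cells infected 2 h with 5 × 10^7 Y-strain trypomastigotes/flask, then washed. Drugs added at several concentrations with 1.0 µCi [5,6-3H]uracil for 72 h. Percent inhibition of uracil uptake from mean cpm versus infected untreated cells. Host-cell toxicity checked by phase-contrast microscopy.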

Assay [5] relates to Trypanosoma cruzi. The assay is described as follows: (§2) Percent Inhibition of growth of uM. Format: functional. An outline of the steps:
as §1

In assay [6] the test system is Trypanosoma cruzi. The assay is described as follows: Inhibitory activity towards Trypanosoma cruzi.
Assay [7] concerns Trypanosoma cruzi. The assay is described as follows: Inhibition against Trypanosoma cruzi at a concentration of 70 uM. Format: functional. Put shortly: as §1
Assay [8] relates to Trypanosoma cruzi. The assay is described as §2. It is filed as functional. Put shortly:
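Y-strain T. cruzi epimastigotes grown at 28 °C in brain-heart infusion (37 g/L) with hemin (20 mg/L) and 10% newborn calf serum. Start inoculum (2-3) × 10^6 cells/mL. Four concentrations (1, 10, 50, 100 µg/mL), each in quadruplicate, with at most 1% ethanol. Growth read as A600 at start and end; percent inhibition taken against untreated cultures. IC50 estimated by linear and polynomial regression.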
The source holds these as a separate data set.

Take `C/C=C/c1cc(Oc2ccccc2)ccc1OCCOC1CCCCO1` (stereo not drawn): the IC50 (in general, the point on the concentration scale where inhibition reaches its midpoint) with Trypanosoma cruzi [1] is > 60 µM.

As to `Clc1ccccc1OCCOC1CCCCO1` (stereo not drawn), the Inhibition (as a rule, the drop in the measured response relative to a control, in per cent) in the assay on Trypanosoma cruzi [2] worked out at 22%. For the same compound, the IC50 in the assay on Trypanosoma cruzi [1] is > 70 µM.

As for `S=C(NCCOc1ccc(Oc2ccccc2)cc1)SCc1ccccc1`, the IC50 with Trypanosoma cruzi [3] was > 70 µM; in the assay on Trypanosoma cruzi [1], 32.2 µM.

As to `Cc1ccccc1OCCSC#N`, the IC50 with Trypanosoma cruzi [1] turned out to be 16.4 µM. This lies in the double-digit micromolar range.

Regarding `Cc1cccc(OCCOC2CCCCO2)c1C` (stereo not drawn), the IC50 in the assay on Trypanosoma cruzi [1] was > 70 µM.

As for `N#CSCCOc1ccc(Nc2ccccc2)cc1`, the results for the IC50 in the assay with Trypanosoma cruzi [3] and in the assay with Trypanosoma cruzi [1] were 41.1 µM and 3.3 µM, respectively. In the assay with Trypanosoma cruzi [4], this compound came in with an Inhibition of 10%.

With `C=CCc1cc(Oc2ccccc2)ccc1OCCSC#N`, the IC50 is > 70 µM in the assay with Trypanosoma cruzi [3] and > 60 µM in the assay on Trypanosoma cruzi [1].

Turning to `N#CSCCOc1ccccc1Cl`, half-maximal inhibition with Trypanosoma cruzi [1] (IC50) required 11.4 µM.

`c1ccc(Oc2ccc(OCCSc3ccccc3)cc2)cc1` displayed an IC50 in the assay with Trypanosoma cruzi [1] of 62.1 µM.

`C/C=C/c1cc(Oc2ccccc2)ccc1OCCSC#N`: the IC50 was 14 µM with Trypanosoma cruzi [3] and 6.8 µM in the assay on Trypanosoma cruzi [1].

As to `Cc1cccc(OCCSC#N)c1C`, the IC50 in the assay on Trypanosoma cruzi [1] was 14.8 µM.

Take `CSCCOc1ccc(Oc2ccccc2)cc1`: in the assay with Trypanosoma cruzi [2], the Inhibition is on record as 18%. Also, the IC50 in the assay with Trypanosoma cruzi [1] was > 100 µM.

As to `Cc1cccc(C)c1OCCSC#N`, the IC50 in the assay with Trypanosoma cruzi [3] was > 70 µM; in the assay on Trypanosoma cruzi [1], 13.3 µM.

In the case of `Cc1ccc(S(=O)(=O)c2cc(Oc3ccccc3)ccc2OCCOC2CCCCO2)cc1` (stereo not drawn), the IC50 with Trypanosoma cruzi [1] is > 70 µM.

For `Cc1ccc(C)c(OCCSC#N)c1`, the IC50 with Trypanosoma cruzi [1] was determined as 14.5 µM.

On to `Cc1ccc(OCCSC#N)cc1`, for which the IC50 in the assay on Trypanosoma cruzi [1] turned out to be 12.1 µM.

As to `Cc1ccc(OCCOC2CCCCO2)c(C)c1` (stereo not drawn), the IC50 in the assay on Trypanosoma cruzi [1] is > 70 µM.

In turn, `C[S@+]([O-])CCCCN=C=S` [L-SULFORAPHANE] yielded an IC50 with Trypanosoma cruzi [1] of 102 µM.

As to `Cc1cccc(C)c1OCCOC1CCCCO1` (stereo not drawn), the IC50 in the assay on Trypanosoma cruzi [1] was > 70 µM.

Take `[N-]=[N+]=NCC(O)COc1ccc(Oc2ccccc2)cc1` (stereo not drawn): the IC50 with Trypanosoma cruzi [1] was > 70 µM.

For the compound `N#CSCCOc1ccccc1I`, the IC50 is > 70 µM in the assay with Trypanosoma cruzi [3] and 18.5 µM with Trypanosoma cruzi [1].

On to `Cc1ccc(C)c(OCCOC2CCCCO2)c1` (stereo not drawn), for which the Inhibition in the assay on Trypanosoma cruzi [2] is recorded as 15%. Further, in the assay with Trypanosoma cruzi [1], the IC50 is > 70 µM.

On to `c1ccc(CSCCOc2ccc(Oc3ccccc3)cc2)cc1`, for which the Inhibition with Trypanosoma cruzi [2] is given as 41%. In addition, in the assay with Trypanosoma cruzi [1], the concentration for half-maximal inhibition (IC50) was > 60 µM.

As for `N#CSCCOc1ccccc1Br`, the midpoint of inhibition in the assay on Trypanosoma cruzi [1], the IC50, lay at 20.2 µM.

In the assay with Trypanosoma cruzi [1], `Cc1cc(C)cc(OCCSC#N)c1` registered an IC50 of 19.3 µM.

`N#CSCCOc1ccc2c(c1)[nH]c1ccccc12`: in the assay with Trypanosoma cruzi [1], the midpoint of inhibition, the IC50, lay at 10.3 µM.

For the compound `Cc1ccccc1OCCOC1CCCCO1` (stereo not drawn), the IC50 with Trypanosoma cruzi [1] is > 70 µM.

As for `Cc1ccc(S(=O)(=O)c2cc(Oc3ccccc3)ccc2OCCSC#N)cc1`, the IC50 in the assay with Trypanosoma cruzi [1] amounted to 4.7 µM.

Take `N#CSCCOc1ccccc1`: the IC50 with Trypanosoma cruzi [1] is 16.8 µM.

Consider `S=C=NCCOc1ccc(Oc2ccccc2)cc1`, for which the IC50 worked out at 46.7 µM with Trypanosoma cruzi [3] and 15.9 µM with Trypanosoma cruzi [1].

As to `O=C=NCCOc1ccc(Oc2ccccc2)cc1`, the Inhibition in the assay on Trypanosoma cruzi [5] stood at 28%. In addition, the half-inhibitory concentration (IC50) in the assay with Trypanosoma cruzi [1] is > 70 µM.

For `c1ccc(Cn2c3ccccc3c3ccc(OCCOC4CCCCO4)cc32)cc1` (stereo not drawn), in the assay with Trypanosoma cruzi [1], the IC50 is > 70 µM.

For `CS/C(S)=N/CCOc1ccc(Oc2ccccc2)cc1`, the IC50 in the assay on Trypanosoma cruzi [3] was determined as 27.4 µM; in the assay with Trypanosoma cruzi [1] it was 45.6 µM.

As for `C=CCSC(=S)NCCOc1ccc(Oc2ccccc2)cc1`, the figures for the IC50 in the assay with Trypanosoma cruzi [3] and in the assay on Trypanosoma cruzi [1] were > 70 µM and 33.3 µM, respectively.

`Cc1ccc(OCCOC2CCCCO2)cc1` (stereo not drawn): the Inhibition with Trypanosoma cruzi [2] came out at 11%. Besides, the IC50 in the assay with Trypanosoma cruzi [1] is > 70 µM.

As to `Cc1ccc(OCCSC#N)c(C)c1`, the IC50 in the assay with Trypanosoma cruzi [3] is 5 µM; in the assay with Trypanosoma cruzi [1], 18.8 µM.

As for `c1ccc(Nc2ccc(OCCOC3CCCCO3)cc2)cc1` (stereo not drawn), in the assay on Trypanosoma cruzi [1], the midpoint of inhibition, the IC50, lay at 31.4 µM. That is a double-digit micromolar value.

As for `C[S+]([O-])CCCCN=C=S` (stereo not drawn) [SULFORAPHANE], the IC50 with Trypanosoma cruzi [6] is 15 µM; with Trypanosoma cruzi [1], > 120 µM.

Turning to `Cc1cc(C)cc(OCCOC2CCCCO2)c1` (stereo not drawn), the IC50 with Trypanosoma cruzi [1] was > 70 µM.

In the case of `O=C(NCCOc1ccc(Oc2ccccc2)cc1)C1CC1`, the inhibition (in general, the share of the control response that was lost under treatment) at 70 µM in the assay with Trypanosoma cruzi [7] was determined as 31%. Moreover, the IC50 with Trypanosoma cruzi [1] was > 70 µM.

Regarding `Ic1ccccc1OCCOC1CCCCO1` (stereo not drawn), in the assay on Trypanosoma cruzi [2], the Inhibition was 20%. Further, in the assay with Trypanosoma cruzi [1], the IC50 is > 60 µM.

Take `c1ccc(Oc2ccc(OCC3CN3)cc2)cc1` (stereo not drawn): half-maximal inhibition in the assay with Trypanosoma cruzi [1] (IC50) required 41.5 µM.

With `[O-][S+](c1ccccc1)c1ccc(OCCOC2CCCCO2)cc1` (stereo not drawn), in the assay on Trypanosoma cruzi [1], the 50% inhibitory concentration (IC50) is > 70 µM.

Turning to `N#CSCCOc1ccc([S+]([O-])c2ccccc2)cc1` (stereo not drawn), the IC50 turned out to be 58.8 µM in the assay on Trypanosoma cruzi [3] and 7.7 µM with Trypanosoma cruzi [1].

In the case of `CC(C)(C)/N=C(\S)NCCOc1ccc(Oc2ccccc2)cc1`, in the assay with Trypanosoma cruzi [1], the IC50 turned out to be 40.3 µM.

Turning to `C=CCc1cc(Oc2ccccc2)ccc1OCCOC1CCCCO1` (stereo not drawn), the IC50 with Trypanosoma cruzi [1] was > 60 µM.

As to `CC(=O)N1CCN(c2ccc(OCC3COC(Cn4ccnc4)(c4ccc(Cl)cc4Cl)O3)cc2)CC1` (stereo not drawn) [KETOCONAZOLE], the Inhibition in the assay with Trypanosoma cruzi [8] was 18%.
